Laboratory results reported in ChEMBL document CHEMBL4334465, “SAR Studies on Aromatic Acylhydrazone-Based Inhibitors of Fungal Sphingolipid Synthesis as Next-Generation Antifungal Agents” (J Med Chem, 2019).
Converted amounts (≈) assume the structure as drawn. The source made the active and inactive calls. The rule behind the calls is not given here.

Experiments:
[1] = Selectivity index, ratio of LD50 for human A549 cells to MIC80 for Cryptococcus neoformans H99; format: toxicity; details: read-out: Selectivity Index
How it was run: (§1)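 SI = LD₅₀/MIC₈₀. Cytotoxicity: A549 or HepG2 cells (DMEM, 10% FBS, passage 7, 10⁵ cells/well) adhered 14 h, then exposed to 0.03–128 μg/mL for 24 or 48 h at 37°C, 5% CO₂; MTT 4 h, formazan dissolved in DMSO, read at 570 nm. MIC₈₀ against C. neoformans from broth microdilution in HEPES-buffered YNB, pH 7.0.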

[2] = Selectivity index, ratio of LD50 for human HepG2 cells to MIC80 for Cryptococcus neoformans H99; format: toxicity; details: read-out: Selectivity Index; how it was run: as §1
[3] = test system: HepG2; experiment: Cytotoxicity against human HepG2 cells after 24 to 48 hrs by MTT assay; format: functional; details: read-out: LD50 (the source's name)
How it was run: (§2)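 A549 and HepG2 kept in DMEM with 10% FBS and 1% pen-strep. At passage 7, seeded at 10⁵ cells/well and allowed to adhere 14 h. Compound added at 0.03–128 μg/mL, untreated wells as controls. Incubation 37°C, 5% CO₂ for 24 or 48 h. MTT (5 mg/mL in PBS) added for 4 h, formazan dissolved in DMSO, OD570.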

[4] = test system: Candida albicans; experiment: Antifungal activity against Candida albicans assessed as FICI in presence of itraconazole; format: functional
How it was run: (§3)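 Checkerboard combination scored by fractional inhibitory concentration index. Acylhydrazone serially diluted 16 to 0.015 μg/mL (11 dilutions). Partner drug in seven dilutions: fluconazole 12 to 0.19 μg/mL, amphotericin B 5 to 0.078 μg/mL, caspofungin, itraconazole or voriconazole 8 to 0.007 μg/mL.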

[5] = test system: Candida parapsilosis; experiment: Antifungal activity against Candida parapsilosis assessed as FICI in presence of voriconazole; format: functional; how it was run: as §3
[6] = test system: Pichia kudriavzevii; experiment: Antifungal activity against Candida krusei 6258 assessed as FICI in presence of itraconazole; format: functional; how it was run: as §3
[7] = test system: Aspergillus fumigatus; experiment: Antifungal activity against Aspergillus fumigatus measured after 24 to 72 hrs; format: functional
How it was run: (§4)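 Modified CLSI broth microdilution with inoculum per M27A3. Compounds were serially diluted 32 to 0.03 μg/mL. Media: C. neoformans in HEPES-buffered YNB without amino acids (pH 7.0, 2% glucose); Candida strains in YNB without ammonium sulfate or amino acids plus 1% asparagine (pH 7.0, 2% glucose); A. fumigatus in RPMI (pH 7.0, 2% glucose).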

[8] = test system: Cryptococcus neoformans; experiment: Antifungal activity against Cryptococcus neoformans H99 assessed as FICI in presence of amphotericin B; format: functional, var grubii H99; how it was run: as §3
[9] = test system: [Candida] auris; experiment: Antifungal activity against Candida auris measured after 24 to 72 hrs; format: functional; details: Candidozyma auris; how it was run: as §4
[10] = test system: Pichia kudriavzevii; experiment: Antifungal activity against Candida krusei 6258 assessed as FICI in presence of caspofungin; format: functional; how it was run: as §3
[11] = test system: Pichia kudriavzevii; experiment: Antifungal activity against Candida krusei 6258 assessed as FICI in presence of voriconazole; format: functional; how it was run: as §3
[12] = test system: [Candida] auris; experiment: Antifungal activity against Candida auris assessed as FICI in presence of caspofungin; format: functional, Candidozyma auris; how it was run: as §3
[13] = test system: Aspergillus fumigatus; experiment: Antifungal activity against Aspergillus fumigatus assessed as FICI in presence of itraconazole; format: functional; how it was run: as §3
[14] = test system: Candida parapsilosis; experiment: Antifungal activity against Candida parapsilosis assessed as FICI in presence of itraconazole; format: functional; how it was run: as §3
[15] = test system: A549; experiment: Cytotoxicity against human A549 cells after 24 to 48 hrs by MTT assay; format: functional; details: read-out: LD50 (the source's name); how it was run: as §2
[16] = test system: Candida albicans; experiment: Antifungal activity against Candida albicans assessed as FICI in presence of voriconazole; format: functional; how it was run: as §3
[17] = test system: Pichia kudriavzevii; experiment: Antifungal activity against fluconazole-resistant Candida krusei assessed as FICI in presence of caspofungin; format: functional
How it was run: (§5)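 Checkerboard in 96-well plate. Test compound diluted 16 to 0.015 μg/mL (11 dilutions) against the partner drug in seven dilutions: fluconazole 12 to 0.19 μg/mL, caspofungin, itraconazole or voriconazole 8 to 0.007 μg/mL. Fractional inhibitory concentration index (FICI) calculated from the combinations.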

[18] = test system: Cryptococcus neoformans; experiment: Antifungal activity against Cryptococcus neoformans H99 assessed as FICI in presence of itraconazole; format: functional, var grubii H99; how it was run: as §3
[19] = test system: Cryptococcus neoformans; experiment: Fungicidal activity against Cryptococcus neoformans H99 measured up to 96 hrs by time-kill assay; format: functional, organism-based; details: var grubii H99
How it was run: (§6)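 Overnight C. neoformans washed in PBS and resuspended in HEPES-buffered YNB, pH 7.4. 2 × 10⁴ cells exposed to a range of drug concentrations in 10 mL with 0.5% DMSO final, at 37°C, 5% CO₂, shaking at 200 rpm. Aliquots sampled over 96 h, diluted and plated on YPD; CFU counted after 48 h at 30°C.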

[20] = test system: Pichia kudriavzevii; experiment: Antifungal activity against fluconazole-resistant Candida krusei assessed as FICI in presence of itraconazole; format: functional; how it was run: as §5
[21] = test system: [Candida] auris; experiment: Antifungal activity against Candida auris assessed as FICI in presence of voriconazole; format: functional, Candidozyma auris; how it was run: as §3
[22] = test system: Cryptococcus neoformans; experiment: Antifungal activity against Cryptococcus neoformans H99 assessed as FICI in presence of voriconazole; format: functional, var grubii H99; how it was run: as §3
[23] = test system: Candida parapsilosis; experiment: Antifungal activity against Candida parapsilosis assessed as FICI in presence of fluconazole; format: functional; how it was run: as §3
[24] = test system: [Candida] auris; experiment: Antifungal activity against Candida auris assessed as FICI in presence of fluconazole; format: functional, Candidozyma auris; how it was run: as §3
[25] = test system: Candida parapsilosis; experiment: Antifungal activity against Candida parapsilosis assessed as FICI in presence of caspofungin; format: functional; how it was run: as §3
[26] = test system: Pichia kudriavzevii; experiment: Antifungal activity against Candida krusei measured after 24 to 72 hrs; format: functional
How it was run: (§7)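 MIC by modified CLSI broth microdilution. Candida strains grown in YNB without ammonium sulfate or amino acids with 1% asparagine, pH 7.0, 2% glucose. Inoculum per CLSI M27A3. Compound serially diluted 32 to 0.03 μg/mL. Incubation 37°C, 5% CO₂, 24–72 h, then OD450. MIC80 taken as the lowest concentration giving 80% growth inhibition versus untreated control.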

[27] = test system: Pichia kudriavzevii; experiment: Antifungal activity against multi-drug resistant Candida krusei measured after 24 to 72 hrs; format: functional; how it was run: as §7
[28] = test system: Pichia kudriavzevii; experiment: Antifungal activity against fluconazole-resistant Candida krusei assessed as FICI in presence of voriconazole; format: functional; how it was run: as §5
[29] = test system: Candida albicans; experiment: Antifungal activity against Candida albicans assessed as FICI in presence of caspofungin; format: functional; how it was run: as §3
[30] = test system: Aspergillus fumigatus; experiment: Antifungal activity against Aspergillus fumigatus assessed as FICI in presence of fluconazole; format: functional; how it was run: as §3
[31] = test system: Candida parapsilosis; experiment: Antifungal activity against Candida parapsilosis measured after 24 to 72 hrs; format: functional; details: Lodderomyces parapsilosis; how it was run: as §4
[32] = test system: Aspergillus fumigatus; experiment: Antifungal activity against Aspergillus fumigatus assessed as FICI in presence of voriconazole; format: functional; how it was run: as §3
[33] = test system: Cryptococcus neoformans; experiment: Fungicidal activity against Cryptococcus neoformans H99 measured after 6 hrs by time-kill assay; format: functional, var grubii H99; how it was run: as §6
[34] = test system: Pichia kudriavzevii; experiment: Antifungal activity against Candida krusei 6258 assessed as FICI in presence of fluconazole; format: functional; how it was run: as §3
[35] = test system: Cryptococcus neoformans; experiment: Antifungal activity against Cryptococcus neoformans H99 assessed as FICI in presence of fluconazole; format: functional, var grubii H99; how it was run: as §3
[36] = test system: [Candida] auris; experiment: Antifungal activity against Candida auris assessed as FICI in presence of itraconazole; format: functional, Candidozyma auris; how it was run: as §3
[37] = test system: Candida albicans; experiment: Antifungal activity against Candida albicans assessed as FICI in presence of fluconazole; format: functional; how it was run: as §3
[38] = test system: Candida albicans; experiment: Antifungal activity against Candida albicans measured after 24 to 72 hrs; format: functional; how it was run: as §4
[39] = test system: Cryptococcus neoformans; experiment: Antifungal activity against Cryptococcus neoformans H99 measured after 24 to 72 hrs; format: functional; details: var grubii H99; how it was run: as §4
[40] = test system: Cryptococcus neoformans; experiment: Antifungal activity against Cryptococcus neoformans H99 infected in CBA/J mouse assessed as increase in survival at 1.2 mg/kg, ip; format: functional, organism-based; details: var grubii H99

O=C(N/N=C/c1cc(Cl)cc(Cl)c1O)c1ccc(Br)c(Br)c1
selectivity ratio [1]: 1070
selectivity ratio [2]: 1070
CC50 [3]: 32 µg/mL (≈ 68.5 µM)
fractional inhibitory concentration index (FICI) [4]: 0.091
fractional inhibitory concentration index (FICI) [5]: 1.5
fractional inhibitory concentration index (FICI) [6]: 0.53
MIC80 [7]: 8 µg/mL (≈ 17.1 µM)
fractional inhibitory concentration index (FICI) [8]: 0.247
MIC80 [9]: 0.5 µg/mL (≈ 1.07 µM)
fractional inhibitory concentration index (FICI) [10]: 1.001
fractional inhibitory concentration index (FICI) [11]: 0.56
fractional inhibitory concentration index (FICI) [12]: 0.5
fractional inhibitory concentration index (FICI) [13]: 1.008
fractional inhibitory concentration index (FICI) [14]: 1.25
CC50 [15]: 32 µg/mL (≈ 68.5 µM)
fractional inhibitory concentration index (FICI) [16]: 0.077
fractional inhibitory concentration index (FICI) [17]: 1.004
fractional inhibitory concentration index (FICI) [18]: 0.247
Activity [19]: Dose-dependent effect
fractional inhibitory concentration index (FICI) [20]: 1.24
fractional inhibitory concentration index (FICI) [21]: 0.5
fractional inhibitory concentration index (FICI) [22]: 0.247
fractional inhibitory concentration index (FICI) [23]: 0.258
fractional inhibitory concentration index (FICI) [24]: 0.5
fractional inhibitory concentration index (FICI) [25]: 0.501
MIC80 [26]: 0.25 µg/mL (≈ 0.535 µM)
MIC80 [27]: 0.25 µg/mL (≈ 0.535 µM)
fractional inhibitory concentration index (FICI) [28]: 1.03
fractional inhibitory concentration index (FICI) [29]: 1
fractional inhibitory concentration index (FICI) [30]: 2
MIC80 [31]: 1 µg/mL (≈ 2.14 µM)
fractional inhibitory concentration index (FICI) [32]: 1.031
MFC100 [33]: 1 µg/mL (≈ 2.14 µM)
fractional inhibitory concentration index (FICI) [34]: 0.25
fractional inhibitory concentration index (FICI) [35]: 0.237
fractional inhibitory concentration index (FICI) [36]: 1.12
fractional inhibitory concentration index (FICI) [37]: 0.252
MIC80 [38]: 2 µg/mL (≈ 4.28 µM)
MIC80 [39]: 0.03 µg/mL (≈ 0.0642 µM)

OC(Cn1cncn1)(Cn1cncn1)c1ccc(F)cc1F
Activity [40]: Active

O=C(N/N=C/c1cc(Br)cc(Br)c1O)c1ccc(Br)cc1
Activity [40]: Active
